Screening data from PubChem.
Apaf1 inhib – human Apaf-1 inhibition | O14727 | reconstituted apoptosome caspase-3 activity, DEVD-Rh110 fluorescence | inhibition, % at 20 µM | actives 0.71% (n = 330,000) | AID 489030; active means inhibition of at least 40% at 20 µM;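 further: plate controls were DMSO wells for no effect and DEVD-CHO caspase inhibitor wells for full effect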
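Material: cell-free apoptosome with Apaf-1, procaspase-3 and caspase-9; Buffer or medium: Hepes pH 7.5 with detergent and BSA; Reagent: cytochrome c trigger plus (Z-DEVD)2-Rh110 caspase-3 substrate; Times: compound with Apaf-1, dATP, procaspase-3 30 min, then 50 min reaction, room temperature; Technique: Rh110 fluorescence intensity.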
SENP8 block-1 – SENP8 (human) protease inhibition. Q96LD8. recombinant SENP8, Nedd8 substrate fluorescence. inhibition, % at 20 µM. actives 0.64% (n = 360,000); in the data active means inhibition mostly above about 40%, no sharp cut-off; inactive means mostly below about 27%
Target sequence (Q96LD8 whole entry, looked up): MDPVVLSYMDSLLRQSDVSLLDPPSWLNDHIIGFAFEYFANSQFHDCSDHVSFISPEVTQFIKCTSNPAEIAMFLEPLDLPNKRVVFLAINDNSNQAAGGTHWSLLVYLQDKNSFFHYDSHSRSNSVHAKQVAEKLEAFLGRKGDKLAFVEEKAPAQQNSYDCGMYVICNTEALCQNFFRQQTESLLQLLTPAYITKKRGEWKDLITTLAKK
UBC13 polyUb – inhibitors of human UBC13 polyubiquitin chain formation; P61088; TR-FRET; inhibition, % at 20 µM; actives 0.47% (n = 330,000); AID 485273; in the data active means inhibition above about 45%, passing the limit was not always enough; inconclusive means no clear call, values can overlap the other calls
SENP6 block – inhibitors of human SENP6 protease; Q9GZR1; Recombinant SENP6 catalytic domain, aminoluciferin luminescence; inhibition, % at 10 µM; actives 1.8% (n = 330,000); AID 2599;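 active means inhibition above about 50% at the single tested dose, limit read from the data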;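 further: plate controls were DMSO wells with enzyme for no effect and DMSO wells lacking enzyme for full effect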
Target sequence (Q9GZR1 628-1112 limits assumed): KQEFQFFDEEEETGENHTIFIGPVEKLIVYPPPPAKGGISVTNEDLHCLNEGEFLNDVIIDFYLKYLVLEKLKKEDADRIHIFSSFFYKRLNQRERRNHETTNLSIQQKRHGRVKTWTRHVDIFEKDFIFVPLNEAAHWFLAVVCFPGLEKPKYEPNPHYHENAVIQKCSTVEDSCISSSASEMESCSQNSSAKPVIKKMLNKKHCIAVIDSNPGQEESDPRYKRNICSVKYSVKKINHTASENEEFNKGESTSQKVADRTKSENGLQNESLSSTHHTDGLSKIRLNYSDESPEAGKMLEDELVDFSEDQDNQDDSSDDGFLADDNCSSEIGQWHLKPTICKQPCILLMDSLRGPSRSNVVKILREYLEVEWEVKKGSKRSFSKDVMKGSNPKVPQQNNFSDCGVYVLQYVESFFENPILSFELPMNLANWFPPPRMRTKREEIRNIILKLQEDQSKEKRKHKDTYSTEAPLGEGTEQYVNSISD
SENP8 block-2 – inhibitors of human SENP8 protease | Q96LD8 | purified SENP8, Z-RLRGG-aminoluciferin cleavage, luminescence | inhibition, % at 10 µM | actives 1.2% (n = 330,000) | AID 2540; in the data active means inhibition above about 50%
SENP7 inh – inhibitors of human SENP7 protease | AID 434973 | recombinant SENP7, Z-RLRGG-aminoluciferin luminescence, 40 min | actives 1.5% (n = 330,000) | inhibition, % at 5 µM | Q9BQF6;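 active means inhibition above about 50% at the single test dose, limit read from the data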;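 further: plate controls were DMSO with enzyme for no effect and no enzyme buffer wells for full effect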
Casp3 counter – counter-screen for UBC13 inhibitors: human caspase-3 inhibition. shares compounds with UBC13 polyUb. Recombinant caspase-3, Caspase-Glo 3/7 luminescence, 60 min. inhibition, % at 20 µM. actives 4% (n = 1,400);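 active means mean inhibition across replicates above about 26%, limit read from the data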;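 further: plate controls were DMSO with caspase-3 for no effect and DMSO wells lacking enzyme for full effect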
UBC13 confirm – human UBC13 polyubiquitin inhibition, confirmed. shares compounds with UBC13 polyUb. UBC13 polyubiquitination, TR-FRET, biochemical. inhibition, % at 10 µM. actives 68% (n = 1,400). AID 488859; in the data active means inhibition above about 45%; inconclusive means no clear call, values can overlap the other calls
* = called active by the depositor; u = inconclusive; x = not tested or not shown. Hits are enriched below; roughly 3.1% of the tested compounds scored in any of these assays.

SMILES | Apaf1 inhib | SENP8 block-1 | UBC13 polyUb | SENP6 block | SENP8 block-2 | SENP7 inh | Casp3 counter | UBC13 confirm
NC(=S)N=Nc1c(O)n(Cc2ccc(F)cc2)c2ccccc12 | 5.0 | 28.0 | 72.7* | -13.5 | -11.8 | -4.7 | -0.8 | 75.1*
O=C(Nc1ccncc1)C1CCN(S(=O)(=O)c2cccc(C(F)(F)F)c2)CC1 | 38.8 | 18.3 | 54.2* | 0.2 | -18.5 | -8.8 | 0.7 | 32.1
O=C(CCCN1C(=O)/C(=C/c2ccccc2Cl)SC1=S)NNC(=O)c1ccc(Cl)cc1 | 17.3 | 16.3 | 57.8* | -16.1 | -9.8 | -10.9 | -1.0 | 83.2*
COc1ccc2c3c(cccc13)OC2=O | 6.4 | 20.4 | -1.0 | -3.5 | 5.5 | 4.8 | x | x
c1ccc(CCNc2nc(-c3cccnc3)cs2)cc1 | 0.4 | 6.4 | 1.5 | -4.7 | -4.1 | 4.1 | x | x
COCCNC(=O)C1(C)CCN(C(=O)c2ccc(SC(F)(F)F)cc2)C1 (stereo not drawn) | x | 13.9 | x | x | x | x | x | x
O=c1c2cc(NC(=S)NCCCN3CCC(Cc4ccccc4)CC3)ccc2nc2n1CCCCC2 | -0.7 | 5.7 | 50.6* | 3.1 | -7.3 | -1.7 | 3.9 | 85.4*
C#CCOCCOCCOCCNc1nc(N2CCOCC2)nc(N2CCN(C(=O)[C@H](CCCN=C(N)N)n3cc(C(N)[C@@H](C)CC)nn3)CC2)n1 (stereo partly drawn) | 25.3 | 14.1 | 30.0 | -7.1 | -2.0 | 6.4 | x | x
Cc1cccc2c1-c1sc(C(=O)NCCCN3CCCC(C)C3)cc1CO2 (stereo not drawn) | 22.9 | -307.2 | 66.6* | -1.6 | 4.3 | -1.3 | 4.2 | 96.9*
C#CCOCCOCCOCCNc1nc(N2CCN(C(=O)[C@H]([C@@H](C)CC)n3cc([C@@H](N)Cc4ccc(O)cc4)nn3)CC2)nc(N2CCN(C(=O)[C@H]([C@@H](C)CC)n3cc([C@@H](N)Cc4ccc(O)cc4)nn3)CC2)n1 | 29.9 | 20.5 | 54.1* | -11.0 | -9.3 | -1.1 | -3.1 | 40.3
Cn1nccc1C(=O)N/N=C/c1ccccc1[N+](=O)[O-] | 5.7 | 16.4 | -5.1 | 3.5 | -6.0 | -10.5 | x | x
CCc1nc2ccccc2c(C(=O)OCc2nc3ccccc3c(=O)[nH]2)c1C | 5.2 | -143.4 | 62.0* | -9.0 | -0.8 | -9.1 | 1.4 | 57.8*
COc1ccc(-c2nnc(SCC(=O)Nc3cc(F)ccc3C)o2)cc1 | 1.8 | 6.8 | 47.3* | -12.1 | -4.8 | -0.2 | -0.7 | 35.4
CC(C)(C)c1ccc(C(=O)N/N=C/c2ccccn2)cc1 | 9.1 | 7.4 | 64.9* | -4.2 | -0.3 | 1.2 | 4.6 | 87.3*
COc1cccc2c1-c1c(O)cccc1C2=O | 2.9 | 11.5 | -49.8 | 4.3 | 5.9 | -0.8 | x | x
N/C(=N\OC(=O)c1cccs1)c1cccnc1 | -15.6 | 12.1 | -11.6 | 18.8 | -2.4 | 2.0 | x | x
Nc1sc(-c2ccccc2)cc1C(=O)N1CCNCC1 | x | -23.5 | x | x | x | x | x | x
Cc1cc(NC(=O)Cn2c(=O)n(CCCCC(=O)NC3CCN(Cc4ccccc4)CC3)c(=O)c3ccccc32)n[nH]1 | -10.6 | x | 51.7* | 6.5 | -1.1 | 1.5 | -2.2 | 48.2*
CC(=O)NCCNc1nc2cc(-c3ccc(C(=O)N4CCN(C)CC4)cc3)sc2c(=O)n1C | x | -295.5 | x | x | x | x | x | x
CCOC(=O)N1CCN(C(=O)c2ccc3c(c2)N(Cc2ccc(F)cc2)CCS3)CC1 | 22.8 | -464.2 | 47.7* | 2.4 | 4.5 | 1.8 | 0.0 | 32.7
O=C(NCc1ccccc1)C1C(c2ccccc2)=Nc2ccccc2N1C(=O)c1cccnc1 (stereo not drawn) | x | 15.2 | x | x | x | x | x | x
COc1ccccc1NC(=O)COC(=O)C12CC3CC(CC(Br)(C3)C1)C2 | 11.6 | 15.6 | 49.5* | -8.8 | -3.8 | -2.1 | -2.9 | 43.7
Cc1ccc(C(=O)NC(C)c2ccc(-n3ccnc3)cc2)cc1S(=O)(=O)N1CCOCC1 (stereo not drawn) | 23.2 | 16.0 | 73.0* | 0.1 | 5.8 | -10.5 | -0.9 | 101.6*
NC(=O)NC[C@@H]1CC[C@@H](Cc2ccc(-c3ccccc3)cc2)O1 | 10.1 | 1.3 | x | x | x | 14.3 | x | x
CNc1ncnc2c1ncn2[C@H]1CN(Cc2ccco2)C[C@@H](CO)O1 | x | 6.0 | x | x | x | x | x | x
SMILES | Apaf1 inhib | SENP8 block-1 | UBC13 polyUb | SENP6 block | SENP8 block-2 | SENP7 inh | Casp3 counter | UBC13 confirm
CCOC(=O)CCCSc1nnc(CCCCCN2C(=O)c3cccc4cccc(c34)C2=O)o1 | 28.7 | -369.7 | 52.7* | -40.0 | -7.2 | -6.3 | -1.6 | 42.2
COCCCN1C(=O)C(CC(=O)NCCN2CCOCC2)CC(C(=O)N(C)C)=C1C (stereo not drawn) | x | 17.0 | x | x | x | x | x | x
COc1ccc(OC)c(N(CCN2C(=O)c3ccccc3C2=O)C(=O)CCl)c1 | x | 8.9 | x | x | x | x | x | x
CCCC(=O)Nc1ccc(Oc2ccc(NC(=O)CCC)cc2)cc1 | -5.6 | 5.1 | -7.2 | 3.4 | -1.6 | 0.0 | x | x
O=C(NCCCn1ccnc1)C1CCN(S(=O)(=O)c2cc([N+](=O)[O-])ccc2Cl)CC1 | 23.4 | 33.5 | 82.3* | -8.3 | -5.4 | -4.9 | -1.3 | 63.9*
C#CCOCCOCCOCCNc1nc(N2CCN(C(=O)[C@H](CCCN=C(N)N)n3cc(C(N)[C@@H](C)CC)nn3)CC2)nc(N2CCN(C(=O)[C@H](CC(N)=O)n3cc([C@@H](N)CC(N)=O)nn3)CC2)n1 (stereo partly drawn) | 32.6 | 22.7 | 63.7* | -17.3 | -11.0 | -8.0 | 1.5 | 50.7*
C/C(=N/NC(=O)c1ccc(C(C)(C)C)cc1)c1ccccn1 | 9.3 | 2.0 | 50.7* | 5.4 | 1.2 | 16.3 | 61.2* | 100.8*
CC1(C(=O)Nc2ccccc2Br)CCN1C(=O)Cc1ccccc1Cl (stereo not drawn) | x | 6.9 | x | x | x | x | x | x
CCOC(=O)c1c(-c2ccccc2)oc2ccc(OCC(O)CN(C)C)cc12 (stereo not drawn) | 18.9 | -315.1 | 46.6* | -9.5 | -6.5 | -3.3 | -4.1 | 52.2*
